Experimental data: ChEMBL document CHEMBL5724801, “EUbOPEN Chemogenomics Library - Multiplex” (2024)
Where “and” joins values, the source holds several entries; their conditions need not be identical. Identical values can stand only once.

Tested on: U2OS
Experiment: Multiplex assay against U2OS
Assay type: toxicity, cell-based
Conditions: human
Outline: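 Hoechst33342, BioTracker Green Microtubule Cytoskeleton Dye, MitoTracker Red and Annexin V Alexa Fluor 680 were added to live cells at seeding, and imaging on a CQ1 microscope at 37°C and 5% CO2 followed compound addition. Gating by CellPathfinder machine learning separated cells into Hoechst high-intensity objects or normal cells, then normal cells into healthy, pyknosed or fragmented nuclei, then pyknosed cells into mitotic or apoptotic. Per cents of healthy-nucleus cells are reported for the tubulin, mitochondrial-mass and membrane-permeability phenotypes.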

[1] = 12 h, 1 µM, compound concentration 1 uM
[2] = 12 h, 10 µM, compound concentration 10 uM
[3] = 24 h, 1 µM, compound concentration 1 uM
[4] = 24 h, 10 µM, compound concentration 10 uM
[5] = 48 h, 1 µM, compound concentration 1 uM
[6] = 48 h, 10 µM, compound concentration 10 uM

## COc1ccc(Cl)cc1[C@]1(F)C(=O)Nc2cc(C(F)(F)F)ccc21 [FLINDOKALNER]
[1]
  Population Apoptotic (%): 40.48% and 33.33%
  Population Fragmented Nuclei (%): 1.33% and 3.73%
  Population Healthy Nuclei (%): 87.53% and 81.37%
  Population Hoechst High Intensity Objects (%): 0%
  Population Membrane Permeable-Phenotype (%): 1.21% and 0.76%
  Population Mitochondria Different-Phenotype (%): 0.3% and 7.63%
  Population Mitotic Cells (%): 59.52% and 66.67%
  Population Normal (%): 100%
  Population Pyknosed Nuclei (%): 11.14% and 14.91%
  Population Tubulin-Different-Phenotype (%): 0.61% and 0.76%
  Total Cell Count: 377 and 161
[2]
  Population Apoptotic (%): 21.43% and 29.17%
  Population Fragmented Nuclei (%): 2.21% and 3.35%
  Population Healthy Nuclei (%): 86.19% and 83.24%
  Population Hoechst High Intensity Objects (%): 0%
  Population Membrane Permeable-Phenotype (%): 0.64% and 5.37%
  Population Mitochondria Different-Phenotype (%): 0% and 12.08%
  Population Mitotic Cells (%): 78.57% and 70.83%
  Population Normal (%): 100%
  Population Pyknosed Nuclei (%): 11.6% and 13.41%
  Population Tubulin-Different-Phenotype (%): 1.6% and 1.34%
  Total Cell Count: 362 and 179
[3]
  Population Apoptotic (%): 41.67% and 37.93%
  Population Fragmented Nuclei (%): 1.57% and 1.48%
  Population Healthy Nuclei (%): 88.98% and 84.24%
  Population Hoechst High Intensity Objects (%): 0%
  Population Membrane Permeable-Phenotype (%): 0.22% and 2.34%
  Population Mitochondria Different-Phenotype (%): 0.22% and 5.26%
  Population Mitotic Cells (%): 58.33% and 62.07%
  Population Normal (%): 100%
  Population Pyknosed Nuclei (%): 9.45% and 14.29%
  Population Tubulin-Different-Phenotype (%): 0.88% and 0.58%
  Total Cell Count: 508 and 203
[4]
  Population Apoptotic (%): 29.63% and 42.11%
  Population Fragmented Nuclei (%): 1.38% and 4.65%
  Population Healthy Nuclei (%): 88.02% and 77.67%
  Population Hoechst High Intensity Objects (%): 0%
  Population Membrane Permeable-Phenotype (%): 1.34% and 7.78%
  Population Mitochondria Different-Phenotype (%): 0% and 8.38%
  Population Mitotic Cells (%): 70.37% and 57.89%
  Population Normal (%): 100%
  Population Pyknosed Nuclei (%): 10.61% and 17.67%
  Population Tubulin-Different-Phenotype (%): 1.34% and 0%
  Total Cell Count: 509 and 215
[5]
  Population Apoptotic (%): 38.67% and 50%
  Population Fragmented Nuclei (%): 2.32% and 1.61%
  Population Healthy Nuclei (%): 89.42% and 82.32%
  Population Hoechst High Intensity Objects (%): 0%
  Population Membrane Permeable-Phenotype (%): 1.48% and 1.56%
  Population Mitochondria Different-Phenotype (%): 0.12% and 5.08%
  Population Mitotic Cells (%): 61.33% and 50%
  Population Normal (%): 100%
  Population Pyknosed Nuclei (%): 8.27% and 16.08%
  Population Tubulin-Different-Phenotype (%): 0.74% and 0.78%
  Total Cell Count: 907 and 311
[6]
  Population Apoptotic (%): 34.18% and 46.94%
  Population Fragmented Nuclei (%): 2.33% and 1.38%
  Population Healthy Nuclei (%): 89.31% and 85.12%
  Population Hoechst High Intensity Objects (%): 0%
  Population Membrane Permeable-Phenotype (%): 0.83% and 3.24%
  Population Mitochondria Different-Phenotype (%): 0% and 5.18%
  Population Mitotic Cells (%): 65.82% and 53.06%
  Population Normal (%): 100%
  Population Pyknosed Nuclei (%): 8.36% and 13.5%
  Population Tubulin-Different-Phenotype (%): 1.3% and 0.32%
  Total Cell Count: 945 and 363

## O=C(Nc1cc(C(F)(F)F)cc(C(F)(F)F)c1)c1cc(Cl)ccc1O [IMD-0354]
[1]
  Population Apoptotic (%): 56.25% and 45.83%
  Population Fragmented Nuclei (%): 0.73% and 2.45%
  Population Healthy Nuclei (%): 91.46% and 82.82%
  Population Hoechst High Intensity Objects (%): 0.24% and 0.61%
  Population Membrane Permeable-Phenotype (%): 0.27% and 2.22%
  Population Mitochondria Different-Phenotype (%): 0% and 7.41%
  Population Mitotic Cells (%): 43.75% and 54.17%
  Population Normal (%): 99.76% and 99.39%
  Population Pyknosed Nuclei (%): 7.8% and 14.72%
  Population Tubulin-Different-Phenotype (%): 0.27% and 0.74%
  Total Cell Count: 411 and 164
[2]
  Population Apoptotic (%): 45.45% and 65%
  Population Fragmented Nuclei (%): 2.48% and 9.2%
  Population Healthy Nuclei (%): 87.61% and 79.31%
  Population Hoechst High Intensity Objects (%): 0%
  Population Membrane Permeable-Phenotype (%): 0% and 0.72%
  Population Mitochondria Different-Phenotype (%): 0% and 2.9%
  Population Mitotic Cells (%): 54.55% and 35%
  Population Normal (%): 100%
  Population Pyknosed Nuclei (%): 9.91% and 11.49%
  Population Tubulin-Different-Phenotype (%): 0.26% and 0%
  Total Cell Count: 444 and 174
[3]
  Population Apoptotic (%): 40.91% and 57.69%
  Population Fragmented Nuclei (%): 1.32% and 3.81%
  Population Healthy Nuclei (%): 90.38% and 83.81%
  Population Hoechst High Intensity Objects (%): 0%
  Population Membrane Permeable-Phenotype (%): 0.21% and 1.7%
  Population Mitochondria Different-Phenotype (%): 0% and 8.52%
  Population Mitotic Cells (%): 59.09% and 42.31%
  Population Normal (%): 100%
  Population Pyknosed Nuclei (%): 8.3% and 12.38%
  Population Tubulin-Different-Phenotype (%): 0.42% and 0.57%
  Total Cell Count: 530 and 210
[4]
  Population Apoptotic (%): 60.24% and 73.33%
  Population Fragmented Nuclei (%): 1.8% and 8.77%
  Population Healthy Nuclei (%): 79.5% and 73.68%
  Population Hoechst High Intensity Objects (%): 0%
  Population Membrane Permeable-Phenotype (%): 2.55% and 1.59%
  Population Mitochondria Different-Phenotype (%): 0% and 0.79%
  Population Mitotic Cells (%): 39.76% and 26.67%
  Population Normal (%): 100%
  Population Pyknosed Nuclei (%): 18.69% and 17.54%
  Population Tubulin-Different-Phenotype (%): 3.4% and 0%
  Total Cell Count: 444 and 171
[5]
  Population Apoptotic (%): 46.15% and 44.44%
  Population Fragmented Nuclei (%): 2.37% and 2.99%
  Population Healthy Nuclei (%): 91.15% and 83.53%
  Population Hoechst High Intensity Objects (%): 0%
  Population Membrane Permeable-Phenotype (%): 0.68% and 0.36%
  Population Mitochondria Different-Phenotype (%): 0.14% and 3.58%
  Population Mitotic Cells (%): 53.85% and 55.56%
  Population Normal (%): 100%
  Population Pyknosed Nuclei (%): 6.48% and 13.47%
  Population Tubulin-Different-Phenotype (%): 1.23% and 0.36%
  Total Cell Count: 802 and 334
[6]
  Population Apoptotic (%): 62.57% and 80.82%
  Population Healthy Nuclei (%): 51.4% and 35.44%
  Population Hoechst High Intensity Objects (%): 0% and 0.63%
  Population Membrane Permeable-Phenotype (%): 13.86% and 7.14%
  Population Mitochondria Different-Phenotype (%): 1.49% and 1.79%
  Population Mitotic Cells (%): 37.43% and 19.18%
  Population Normal (%): 100% and 99.37%
  Population Pyknosed Nuclei (%): 45.55% and 46.2%
  Population Tubulin-Different-Phenotype (%): 11.39% and 8.93%
  Total Cell Count: 393 and 159

## Cc1ccc(F)cc1C(=O)Nc1ccc(C(=O)N2Cc3cccn3Cc3ccccc32)c(Cl)c1 [LIXIVAPTAN]
[1]
  Population Apoptotic (%): 69% and 84%
  Population Healthy Nuclei (%): 55% and 82%
  Population Hoechst High Intensity Objects (%): 3%
  Population Membrane Permeable-Phenotype (%): 9% and 14%
  Population Mitochondria Different-Phenotype (%): 9% and 10%
  Population Mitotic Cells (%): 30% and 15%
  Population Normal (%): 96%
  Population Pyknosed Nuclei (%): 11% and 8%
  Population Tubulin-Different-Phenotype (%): 7% and 11%
  Total Cell Count: 230 and 150
[2]
  Population Apoptotic (%): 59% and 47%
  Population Fragmented Nuclei (%): 34% and 13%
  Population Healthy Nuclei (%): 49% and 69%
  Population Hoechst High Intensity Objects (%): 5%
  Population Membrane Permeable-Phenotype (%): 79% and 63%
  Population Mitochondria Different-Phenotype (%): 42% and 55%
  Population Mitotic Cells (%): 40% and 52%
  Population Normal (%): 94%
  Population Pyknosed Nuclei (%): 16%
  Population Tubulin-Different-Phenotype (%): 85% and 77%
  Total Cell Count: 203 and 119
[3]
  Population Apoptotic (%): 86% and 57%
  Population Fragmented Nuclei (%): 26% and 14%
  Population Healthy Nuclei (%): 64% and 81%
  Population Hoechst High Intensity Objects (%): 1% and 4%
  Population Membrane Permeable-Phenotype (%): 9% and 11%
  Population Mitochondria Different-Phenotype (%): 9% and 13%
  Population Normal (%): 98% and 95%
  Population Pyknosed Nuclei (%): 8% and 4%
  Population Tubulin-Different-Phenotype (%): 4% and 7%
  Total Cell Count: 257 and 171
[4]
  Population Apoptotic (%): 59% and 66%
  Population Fragmented Nuclei (%): 30% and 14%
  Population Healthy Nuclei (%): 50% and 67%
  Population Hoechst High Intensity Objects (%): 4%
  Population Membrane Permeable-Phenotype (%): 65% and 54%
  Population Mitochondria Different-Phenotype (%): 63% and 67%
  Population Mitotic Cells (%): 40% and 33%
  Population Normal (%): 95%
  Population Pyknosed Nuclei (%): 18%
  Population Tubulin-Different-Phenotype (%): 75% and 66%
  Total Cell Count: 207 and 119
[5]
  Population Apoptotic (%): 87% and 95%
  Population Fragmented Nuclei (%): 24% and 10%
  Population Healthy Nuclei (%): 64% and 79%
  Population Hoechst High Intensity Objects (%): 1% and 3%
  Population Membrane Permeable-Phenotype (%): 9% and 13%
  Population Mitochondria Different-Phenotype (%): 6% and 11%
  Population Mitotic Cells (%): 12% and 5%
  Population Normal (%): 98% and 96%
  Population Pyknosed Nuclei (%): 11% and 10%
  Population Tubulin-Different-Phenotype (%): 5%
  Total Cell Count: 378 and 206
[6]
  Population Apoptotic (%): 75% and 92%
  Population Fragmented Nuclei (%): 32% and 18%
  Population Healthy Nuclei (%): 37% and 58%
  Population Hoechst High Intensity Objects (%): 5% and 12%
  Population Membrane Permeable-Phenotype (%): 49% and 60%
  Population Mitochondria Different-Phenotype (%): 40% and 52%
  Population Normal (%): 94% and 87%
  Population Pyknosed Nuclei (%): 29% and 23%
  Population Tubulin-Different-Phenotype (%): 44% and 57%
  Total Cell Count: 232 and 137
